According to publication PMC4678411 (Journal of Medicinal Chemistry, 2015):
≈ marks a conversion by molar mass, not a printed value.

Assays:
[1] = clinical trials, patients; cited from earlier work
[2] = Aqueous solubility determination; type: physicochemical; settings: pH 7.4
Method in brief: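 About 5 mg excess solid in Tris buffer pH 7.4, in triplicate. Sonicated, vortexed, then shaken at 100 shakes/min at 25 °C for 24 h. Solid removed by centrifugation and filtration; filtrate diluted. Quantified by HPLC on a C18 column with photodiode-array detection, using an acetonitrile (10–70%)/10 mM sodium phosphate pH 7 gradient over 20 min.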

[3] = tested on: alkaline phosphatase from bovine intestinal mucosa; settings: no enzyme; cited from earlier work
[4] = Chemical hydrolysis stability study at 40-70 °C with Arrhenius extrapolation; type: physicochemical; settings: for extrapolated pseudo-first-order rate constant (kobsd) for hydrolysis: extrapolated from Arrhenius plot; for pseudo-first-order rate constant (kobsd) of hydrolysis: pH 7.4; for half-life: pH 7.4, calculated half-life (t1/2) of hydrolysis
Method in brief: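 Test compound dissolved in Sodium Chloride Injection USP at 20.0 mg/100 mL ("high") or 3.00 mg/100 mL ("low"). Flame-sealed in sterilized ampules and held at 70, 60, 50 or 40 °C, sampled at intervals over hours (70, 60 °C) or days (50, 40 °C). Analysed by HPLC. Ea came from an Arrhenius plot, which was extrapolated to give kobsd, t1/2 and t90 at 25 and 4 °C.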

[5] = tested on: A2780 human ovarian cancer cell line; test: Efficacy study in a mouse model of human ovarian cancer; type: in vivo, female athymic nude mice
Method in brief: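 A2780 cells (RPMI 1640/10% FBS, mycoplasma-negative) implanted s.c. at 2.5 × 10^6 in 50% Matrigel into female athymic nude mice aged 7–9 weeks. Randomized at mean 188 mm3, 10 per group. Daily IP or oral-gavage doses of 0.1–1.2 mg/kg in USP saline for 30 days. Controls were vehicle and carboplatin 60 mg/kg twice weekly. Tumor volume (L × W²/2), survival and clinical signs tracked.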

[6] = tested on: HT-29 human colon adenocarcinoma cell line; test: Efficacy study in a mouse model of human colon adenocarcinoma; type: in vivo, female athymic nude mice; settings: for test-article related deaths: 0.9 mg/kg IP, ten mice
Method in brief: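 Female athymic nude mice aged 7–9 weeks, acclimated ≥7 days. Implanted s.c. in the right flank with 1.74 × 10^6 mycoplasma-negative HT-29 cells in 50% Matrigel/medium. Randomized at mean 110 mm3, 10 per group. Dosed IP in USP saline (0.2 mL) by group-mean body weight, daily or intermittently, for 28 days. Caliper volume (L × W²/2) measured ≥twice weekly, plus necropsy tumor weight, survival, body weight and clinical signs.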

Compound: CC(C)[C@]12O[C@H]1[C@@H]1O[C@]13[C@]1(O[C@H]1C[C@H]1C4=C(CC[C@@]13C)C(=O)OC4)[C@@H]2OC(=O)CCC(=O)O [omtriptolide, triptolide succinate]
- cleavage of the prodrug moiety [1]: slow and incomplete

Compound: CC(C)[C@]12O[C@H]1[C@@H]1O[C@]13[C@]1(O[C@H]1C[C@H]1C4=C(CC[C@@]13C)C(=O)OC4)[C@@H]2O [triptolide, Triptolide, reference compound]
- solubility at 24 h ([2]; Tris buffer): 17 µg/mL (≈ 47.2 µM)

Compound: CC(C)[C@]12O[C@H]1[C@@H]1O[C@]13[C@]1(O[C@H]1C[C@H]1C4=C(CC[C@@]13C)C(=O)OC4)[C@@H]2OCOP(=O)([O-])[O-].[Na+].[Na+] [Compound 4, Sodium (((5bS,6aS,7aR,8R,8aS,9aS,9bS,10aS,10bS)-8a-Isopropyl-10b-methyl-3-oxo-1,2,3,5,5b,6,6a,8,8a,9a,9b,10b-dodecahydrotris(oxireno)[2′,3′:4b,5;2″,3″:6,7;2‴,3‴:8a,9]phenanthro[1,2-c]furan-8-yl)oxy)methyl Phosphate]
- solubility enhancement by prodrug formation versus triptolide [2]: 3600 times
- stability in a similar assay in the absence of alkaline phosphatase [3]: stable for 1 h
- extrapolated pseudo-first-order rate constant (kobsd) for hydrolysis ([4]; 4 °C): 6.5 × 10^–6 h^–1
- extrapolated pseudo-first-order rate constant (kobsd) for hydrolysis ([4]; 25 °C): 8.6 × 10^–5 h^–1
- pseudo-first-order rate constant (kobsd) of hydrolysis ([4]; 40 °C): 0.000494 h^–1
- pseudo-first-order rate constant (kobsd) of hydrolysis ([4]; 50 °C): 0.001052 h^–1
- pseudo-first-order rate constant (kobsd) of hydrolysis ([4]; 60 °C): 0.002482 h^–1
- pseudo-first-order rate constant (kobsd) of hydrolysis ([4]; 70 °C): 0.008659 h^–1
- activation energy (Ea) of hydrolysis ([4]; from Arrhenius plot, pH 7.4, 40-70 °C): 15.2 kcal/mol
- half-life ([4]; 4 °C): 4460 days
- half-life ([4]; 25 °C): 336 days
- efficacy and tolerability ([5]; intraperitoneal injection, daily doses of 0.6 or 0.9 mg/kg (data not shown)): effective and well tolerated
- efficacy ([5]; oral gavage, daily doses of 0.6 or 0.9 mg/kg, slightly higher rates of morbidity and mortality): effective
- mice that survived until the end of the study ([6]; 0.9 mg/kg IP daily for 2 weeks followed by 3×/week): 9/10
- mice that survived until the end of the study ([6]; 0.9 mg/kg IP daily for 4 weeks): 7/10
- tumor status of all mice surviving until the end of the study ([6]; 0.9 mg/kg IP daily for 4 weeks or daily for 2 weeks followed by 3×/week): tumor free
- effect on xenograft tumors, intermittent regimens ([6]; 0.9 mg/kg IP less frequently than daily or with a break from daily dosing): effective
- test-article related deaths ([6]; QD for 2 weeks group): 1
- test-article related deaths ([6]; QD for 2 weeks then 3×/week group): 1
- test-article related deaths ([6]; QD for 4 weeks group): 3
- tolerability ([6]; IP, 0.1-0.9 mg/kg, all regimens): generally well tolerated
- effect on xenograft tumors ([6]; administered daily IP, dose levels from 0.3 to 0.9 mg/kg, 28 days): effective in reducing or eliminating xenograft tumors
